Bioassay records as filed in PubChem BioAssay.
Only some compounds are listed: those with a hit (about 3.8% of all), similar ones and a draw of the others.
RGS4 inh: human RGS4 inhibition. P49798. HEK293 M3R/RGS4 inducible, Fluo-4 calcium flux; stronger effect = higher value; triggered by carbachol at its EC20. 310,000 tested, 0.45% active. B-score at 10 µM;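 active means B-score, a plate-corrected calcium signal, over three deviations above library mean, with baseline fluorescence within five deviations of library mean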;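 further: RGS4 expression induced by doxycycline in cells with stable M3 receptor; B-score is computed from the integrated fluorescence ratio over baseline after carbachol; higher B-score means a larger calcium signal and so more RGS4 inhibition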
Target sequence (P49798 whole entry, looked up): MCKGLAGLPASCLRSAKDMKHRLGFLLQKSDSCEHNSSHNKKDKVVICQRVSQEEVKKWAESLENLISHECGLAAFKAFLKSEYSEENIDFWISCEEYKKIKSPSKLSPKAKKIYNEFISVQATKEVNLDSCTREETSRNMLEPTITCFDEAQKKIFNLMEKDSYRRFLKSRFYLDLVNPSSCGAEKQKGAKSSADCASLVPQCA
MrgX1 antag: blocks BAM8-22 activation of human MrgX1 receptor; B-score at 10 µM; 310,000 tested, 1.3% active; MRGX1-HEK293 calcium flux, Fluo-4, BAM8-22 antagonism; stronger effect = lower value; Q96LB2;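 active means calcium-response B-score plate-corrected more than 3 library SD below zero, starting fluorescence within 5 deviations, no agonist response on first addition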;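 further: peak minus trough fluorescence over baseline after final BAM8-22 challenge near maximal dose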
Target sequence (Q96LB2 whole entry, looked up): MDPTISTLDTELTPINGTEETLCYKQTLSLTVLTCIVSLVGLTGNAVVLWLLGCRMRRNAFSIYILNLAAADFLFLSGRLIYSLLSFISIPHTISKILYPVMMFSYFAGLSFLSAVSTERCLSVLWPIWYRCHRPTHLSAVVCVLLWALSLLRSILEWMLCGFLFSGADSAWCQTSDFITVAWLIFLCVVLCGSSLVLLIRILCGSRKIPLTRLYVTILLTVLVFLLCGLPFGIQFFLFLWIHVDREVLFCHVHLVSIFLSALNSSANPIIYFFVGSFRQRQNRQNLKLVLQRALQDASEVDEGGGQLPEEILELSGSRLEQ
MrgX1 ag: activates human MrgX1 receptor signaling | Q96LB2 | MrgX1-HEK293 cells, Fluo-4 calcium fluorescence, agonist mode; stronger effect = higher value | B-score at 10 µM | 310,000 tested, 0.44% active;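 active means calcium response B-score plate-corrected fluorescence ratio at least 3 library SD, with starting fluorescence B-score inside 5 SD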
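times = overnight plating, then 30 min 37 °C plus 30 min room-temperature dye loading | assay system = stable human MrgX1 HEK293 cell line | input = fifteen thousand cells per well | signal = kinetic calcium dye fluorescence, Fluo-4 NW | dosing = compound delivered in addition one of three | read-out = B-scored fluorescence response ratio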
RGS4 pot: RGS4 potentiation or activation; AID 463111; 310,000 tested, 0.92% active; HEK293 M3R/inducible RGS4, carbachol calcium flux Fluo4; stronger effect = lower value; B-score at 10 µM;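 active means B-score of the integrated calcium signal more than 4 SD below the library mean, with starting fluorescence not abnormally high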;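 further: negative B-score means reduced calcium response which marks RGS4 activation or potentiation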
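System – HEK293 FlpIn-TREx cells, stable M3R, doxycycline-inducible RGS4 · Reagent – ECmax carbachol challenge · Times – compound preincubation 20 min at room temperature before agonist · Technique – Fluo4 fluorescence kinetic imaging of calcium · Measure – B score of integrated Fluo4 ratio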
MrgX1 PAM: allosterically activates human MrgX1 receptor signaling; Q96LB2; B-score at 10 µM; MrgX1-HEK293, Fluo-4 calcium flux, FDSS; stronger effect = higher value; 310,000 tested, 0.63% active;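 active means plate-corrected calcium response at least 3 library SD above typical, normal starting fluorescence, not activating the receptor alone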;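 further: compound read alongside a low EC10 to EC30 dose of BAM8-22 agonist; peak minus trough fluorescence over baseline measured at the second addition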
Lipid droplet: hepatic lipid droplet formation modulation; AML12 mouse hepatocytes, oleate lipid droplets, BODIPY imaging; inhibition, % at 6.5 µM; 240,000 tested, 0.4% active;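 active means lipid droplet intensity inhibited by at least 50%, with more than 500 cells counted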
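Material – mouse AML12 hepatocyte cell line, fixed after treatment · Compound dosing – one dose, 6.5 µM compound · Times – compound with oleate, overnight · Measured by – Image-based BODIPY and DAPI two-channel analysis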
MrgX1 allo conf: human MrgX1 positive allosteric modulation, re-confirmation; 1,200 tested, 13% active; activation (ratio percentage), % at 10 µM; shares compounds with MrgX1 PAM; MrgX1-HEK293, Fluo-4 calcium fluorescence, FDSS;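 active means ratio at least 3 SD above the weak peptide control, stable starting fluorescence, no direct agonism earlier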;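 further: compound followed by low BAM8-22 agonist challenge near EC20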
HEK293 Ca flux: activity in parental HEK293 cells lacking MrgX1; Fluo-4 calcium fluorescence, FDSS; 4,000 tested, 2% active; fluorescence ratio F(max-min)/F0 at 10 µM; AID 624111; shares compounds with MrgX1 antag;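 active means duplicate-averaged calcium fluorescence ratio at least three times the standard deviation of buffer wells, a nonspecific response in parental cells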
HEK293 Ca counter: MrgX1 allosteric activator counter-screen hit in parental HEK293 cells; shares compounds with MrgX1 antag; 4,000 tested, 0.4% active; AID 624114; fluorescence ratio F(max-min)/F0 at 10 µM; parental HEK293 calcium flux, Fluo-4 fluorescence ratio; stronger effect = higher value;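 active means calcium fluorescence ratio, averaged over duplicates, at least 3 SD of the buffer-well ratio, meaning a nonspecific response in receptor-free cells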;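 further: untransfected parental HEK293 lacking MrgX1 used as counterscreen for MrgX1 allosteric activators; fluorescence change taken during the second addition on a kinetic imager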
HEK293 Ca cntr2: counter-screen for MrgX1 activators: effect in parental HEK293 cells | shares compounds with MrgX1 antag | Fluo-4 calcium fluorescence (FDSS); stronger effect = higher value | fluorescence ratio F(max-min)/F0 at 10 µM | 4,000 tested, 8.7% active | AID 624115;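 active means calcium fluorescence ratio at least three times the spread of buffer wells, meaning a non-specific response in parental cells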
* = called active by the depositor; i = inactive; . = no result given.

SMILES | RGS4 inh | MrgX1 antag | MrgX1 ag | RGS4 pot | MrgX1 PAM | Lipid droplet | MrgX1 allo conf | HEK293 Ca flux | HEK293 Ca counter | HEK293 Ca cntr2
CCC(C)/C(C)=N/NC(=O)CSc1nc2ccccc2[nH]1 (stereo not drawn) | i | i | i | i | i | -1 | . | . | . | .
O=C(CCC1CCCN(Cc2ccc3c(c2)CCO3)C1)NCc1ccc(F)c(F)c1 (stereo not drawn) | i | i | i | i | i | 0 | . | . | . | .
O=C(c1ccccc1)c1nc[nH]c1C(=O)Nc1ccccc1 | i | i | i | i | 9.9* | . | i | i | i | i
C(#Cc1ccccc1)CN1CCCCC1 | i | i | i | i | i | 11 | . | . | . | .
c1ccc(C(c2ccccc2)c2noc(CN3CCN(C4CCCC4)CC3)n2)cc1 | i | i | i | i | i | -25 | . | . | . | .
CCN(c1ccccc1)S(=O)(=O)c1ccc(Cl)nc1 | i | i | i | i | 9.4* | 0 | i | i | i | i
CC1Cc2ccccc2N1C(=O)C1CCCN(S(=O)(=O)c2cccc3cccnc23)C1 (stereo not drawn) | . | i | i | . | 8.9* | . | 8.6%* | i | i | i
O=C(CC1C(=O)NCCN1Cc1ccccc1)NCCN1CCCCC1=O (stereo not drawn) | i | i | i | i | 9.4* | -4 | i | i | i | i
CCN(CC)S(=O)(=O)c1cc(Br)c(C)cc1OC | i | i | i | i | 8.6* | -6 | i | i | i | i
CC(C)C(O)(c1ccccc1)C(CN1CCOCC1)c1ccccc1 (stereo not drawn) | i | i | i | i | 8.4* | 0 | i | i | i | i
O=C(NCCc1ccccc1)C1CCC(CNS(=O)(=O)c2cccs2)CC1 (stereo not drawn) | i | i | i | i | i | 8 | . | . | . | .
CCCCN(Cc1ccco1)C(=O)C1CCCN(c2ncnc3c2nc2n3CCCCC2)C1 (stereo not drawn) | i | i | i | i | i | -49 | . | . | . | .
COC(=O)c1cccc(C(=O)N2CCC(CO)(Cc3ccccc3Cl)CC2)c1 | i | i | i | i | 9.9* | -3 | i | i | i | i
CCn1ncc(/C=C/C(=O)NCc2cnn(C)c2C)c1C | i | i | i | i | i | . | . | . | . | .
O=C(NCc1nnnn1-c1ccc(F)c(F)c1)c1cc2ccccc2o1 | i | i | i | i | i | . | . | . | . | .
COC(=O)c1sc2nc(N3CCCCC3)c3c(c2c1N)CCCC3 | i | i | i | i | 6.9* | -16 | i | i | i | i
CCN(CC)S(=O)(=O)c1ccc2nc(SC)sc2c1 | i | i | i | i | 13* | -25 | i | i | i | i
CC(=O)Nc1ccc2[nH]c3ccccc3c2c1 | i | i | i | i | i | . | . | . | . | .
CC(C)CCN1C(=O)c2ccccc2C1C(=O)NCc1cccnc1 (stereo not drawn) | i | i | i | i | i | -4 | . | . | . | .
O=C(NCCCNC(=O)c1ccc(-c2cccc(Cl)c2)o1)c1cnccn1 | i | i | i | i | 13* | -17 | i | i | i | i
CCN1CCCC1CNC(=O)C(=O)NC1CC1 (stereo not drawn) | i | i | i | i | i | 0 | . | . | . | .
COc1ccccc1OCCNC(=O)CC(NC(C)=O)c1ccccc1 (stereo not drawn) | i | i | i | i | i | -2 | . | . | . | .
O=C(Nc1ccc(S(=O)(=O)N2CCOCC2)cc1)c1c(F)cccc1F | i | i | i | i | i | 18 | . | . | . | .
CCOC(=O)C1=C(C)N=c2s/c(=C/c3ccc(OCC(=O)O)c(OC)c3)c(=O)n2C1c1ccc(Cl)cc1 (stereo not drawn) | i | i | i | i | i | . | . | . | . | .
Cc1ccc(C(c2cc(Br)ccc2O)N2CCSCC2)cc1 (stereo not drawn) | i | i | i | i | i | . | . | . | . | .
SMILES | RGS4 inh | MrgX1 antag | MrgX1 ag | RGS4 pot | MrgX1 PAM | Lipid droplet | MrgX1 allo conf | HEK293 Ca flux | HEK293 Ca counter | HEK293 Ca cntr2
COc1cc2c(cc1OC)C1(Nc3c-2c(C)nn3-c2ccccc2)C(=O)Nc2ccccc21 (stereo not drawn) | . | i | i | . | 6.7* | 2 | i | i | i | i
COC(=O)c1ccc(CNC(=O)C(NC(=O)c2ccco2)C(C)C)cc1 (stereo not drawn) | i | i | i | i | i | 16 | . | . | . | .
CCN1C(=O)C(CC(=O)Nc2ccc(F)cc2)N(Cc2ccco2)C1=S (stereo not drawn) | i | i | i | i | 9.2* | 17 | i | i | i | i
COc1cccc(CNC(=O)CCNC(=O)C2CCN(S(=O)(=O)c3ccc(F)cc3)CC2)c1 | i | i | i | i | i | 42 | . | . | . | .
c1ccc(-c2nc3c(ccc4ccccc43)[nH]2)nc1 | i | i | i | i | 6.8* | -8 | i | i | i | i
CCN(CC)C(=O)CSc1nnc(-c2ccccn2)n1Cc1ccccc1 | i | i | i | i | i | 2 | . | . | . | .
Cc1ncc(CN2CCCC(CCC(=O)NCc3ccc(F)c(F)c3)C2)s1 (stereo not drawn) | i | i | i | i | i | 5 | . | . | . | .
COc1nc(N)nc(NC23CC4CC(CC(C4)C2)C3)n1 | i | i | i | i | 15* | 2 | 22%* | i | i | i
CC1=CSC2=NC(=O)/C(=C\c3cccn3-c3ccc([N+](=O)[O-])cc3)C(=N)N12 | i | i | i | i | 26* | -14 | 24%* | i | i | i
Cc1ccc(S(=O)(=O)N(C)C)cc1NC(=S)N1CCc2ccccc21 | i | i | i | i | 11* | 18 | i | i | i | i
COc1ccc(C(C)=O)cc1CSc1nnc(-c2ccc(Cl)cc2)n1-c1ccccc1 | i | i | i | i | i | . | . | . | . | .
